According to ChEMBL document CHEMBL4130545, “Lupane-Type Triterpenes of Phoradendron vernicosum” (J Nat Prod, 2017):

Key:
HeLa [1] = assay: Cytotoxic activity in human HeLa cells by sulforhodamine B assay; assay type: functional
In short: (§1)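 Cell lines grown in D-MEM with 10% (v/v) FBS, 100 U/mL penicillin G and 100 μg/mL streptomycin at 37 °C, 5% CO2, 95% humidity. Cytotoxicity was measured by the Skehan method. CC50 was taken as the concentration that reduces cell growth by 50%. Docetaxel served as positive control, and each test was run in triplicate.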

SiHa [2] = assay: Cytotoxic activity in human SiHa cells by sulforhodamine B assay; assay type: functional; in short: as §1
MCF7 [3] = assay: Cytotoxic activity in human MCF7 cells by sulforhodamine B assay; assay type: functional; in short: as §1
MDA-MB-231 [4] = assay: Cytotoxic activity in human MDA-MB-231 cells by sulforhodamine B assay; assay type: functional; in short: as §1
DU-145 [5] = assay: Cytotoxic activity in human DU145 cells by sulforhodamine B assay; assay type: functional; in short: as §1
KB [6] = assay: Cytotoxic activity in human KB cells by sulforhodamine B assay; assay type: functional; in short: as §1
HEp-2 [7] = assay: Cytotoxic activity in human Hep2 cells by sulforhodamine B assay; assay type: functional; in short: as §1
[8] = Cytotoxic activity in African green monkey Vero cells by sulforhodamine B assay; assay type: cell-based; conditions: chlorocebus sabaeus
In short: (§2)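 Cells grown in D-MEM with 10% (v/v) FBS, 100 U/mL penicillin G and 100 μg/mL streptomycin, at 37 °C under 5% CO2 and 95% humidity. Cytotoxic and antiproliferative effects were measured by the sulforhodamine B method of Skehan et al. CC50 (cytotoxic) or IC50 (antiproliferative) is the concentration giving 50% growth reduction. Docetaxel was the positive control. Triplicate tests.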

[9] = Cytotoxic activity in HEK293 cells by sulforhodamine B assay; assay type: cell-based; conditions: human; in short: as §2
HeLa [10] = assay: Antiproliferative activity in human HeLa cells by sulforhodamine B assay; assay type: functional, cell-based; in short: as §2
SiHa [11] = assay: Antiproliferative activity in human SiHa cells by sulforhodamine B assay; assay type: functional, cell-based; in short: as §2
MCF7 [12] = assay: Antiproliferative activity in human MCF7 cells by sulforhodamine B assay; assay type: functional, cell-based; in short: as §2
MDA-MB-231 [13] = assay: Antiproliferative activity in human MDA-MB-231 cells by sulforhodamine B assay; assay type: functional, cell-based; in short: as §2
DU-145 [14] = assay: Antiproliferative activity in human DU145 cells by sulforhodamine B assay; assay type: functional, cell-based; in short: as §2
KB [15] = assay: Antiproliferative activity in human KB cells by sulforhodamine B assay; assay type: functional, cell-based; in short: as §2
HEp-2 [16] = assay: Antiproliferative activity in human Hep2 cells by sulforhodamine B assay; assay type: functional, cell-based; in short: as §2
Vero = assay: Antiproliferative activity in African green monkey Vero cells by sulforhodamine B assay; assay type: cell-based; conditions: Chlorocebus sabaeus; in short: as §2
HEK293 = assay: Antiproliferative activity in HEK293 cells by sulforhodamine B assay; assay type: cell-based; conditions: Homo sapiens; in short: as §2
[17] = Selectivity index, ratio of cytotoxic CC50 for African green monkey Vero cells to cytotoxic CC50 for human SiHa cells; assay type: toxicity; conditions: Vero cells versus SiHa cells, read-out: Selectivity Index
In short: (§3)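 Selectivity index for harmfulness to normal cells: the normal-cell (Vero or HEK293) CC50 or IC50 over the cancer-cell value from the same assay type. Each value is from sulforhodamine B growth-reduction tests done in triplicate in D-MEM/10% FBS at 37 °C, 5% CO2.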

[18] = Selectivity index, ratio of cytotoxic CC50 for African green monkey Vero cells to cytotoxic CC50 for human MCF7 cells; assay type: toxicity; conditions: Vero cells versus MCF7 cells, read-out: Selectivity Index; in short: as §3
[19] = Selectivity index, ratio of cytotoxic CC50 for African green monkey Vero cells to cytotoxic CC50 for human MDA-MB-231 cells; assay type: toxicity; conditions: Vero cells versus MDA-MB-231 cells, read-out: Selectivity Index; in short: as §3
[20] = Selectivity index, ratio of cytotoxic CC50 for African green monkey Vero cells to cytotoxic CC50 for human DU145 cells; assay type: toxicity; conditions: Vero cells versus DU145 cells, read-out: Selectivity Index; in short: as §3
[21] = Selectivity index, ratio of cytotoxic CC50 for African green monkey Vero cells to cytotoxic CC50 for human KB cells; assay type: toxicity; conditions: Vero cells versus KB cells, read-out: Selectivity Index; in short: as §3
[22] = Selectivity index, ratio of antiproliferative IC50 for African green monkey Vero cells to antiproliferative IC50 for human SiHa cells; assay type: toxicity; conditions: Vero cells versus SiHa cells, read-out: Ratio IC50; in short: as §3
[23] = Selectivity index, ratio of antiproliferative IC50 for African green monkey Vero cells to antiproliferative IC50 for human MCF7 cells; assay type: toxicity; conditions: Vero cells versus MCF7 cells, read-out: Ratio IC50; in short: as §3
[24] = Selectivity index, ratio of antiproliferative IC50 for African green monkey Vero cells to antiproliferative IC50 for human KB cells; assay type: toxicity; conditions: Vero cells versus KB cells, read-out: Ratio IC50; in short: as §3
[25] = Selectivity index, ratio of antiproliferative IC50 for African green monkey Vero cells to antiproliferative IC50 for human Hep2 cells; assay type: toxicity; conditions: Vero cells versus Hep2 cells, read-out: Ratio IC50; in short: as §3
[26] = Selectivity index, ratio of cytotoxic CC50 for African green monkey Vero cells to cytotoxic CC50 for human Hep2 cells; assay type: toxicity; conditions: Vero cells versus Hep2 cells, read-out: Selectivity Index

Row | SMILES | CC50 (HeLa [1]) [µM] | CC50 (SiHa [2]) [µM] | CC50 (MCF7 [3]) [µM] | CC50 (MDA-MB-231 [4]) [µM] | CC50 (DU-145 [5]) [µM] | CC50 (KB [6]) [µM] | CC50 (HEp-2 [7]) [µM] | CC50 [8] [µM] | CC50 [9] [µM] | IC50 (HeLa [10]) [µM] | IC50 (SiHa [11]) [µM] | IC50 (MCF7 [12]) [µM] | IC50 (MDA-MB-231 [13]) [µM] | IC50 (DU-145 [14]) [µM] | IC50 (KB [15]) [µM] | IC50 (HEp-2 [16]) [µM] | IC50 (Vero) [µM] | IC50 (HEK293) [µM] | selectivity ratio [18] | selectivity ratio [21] | other results
1 | C=C(C=O)[C@@H]1CC[C@]2(C(=O)O)CC[C@]3(C)[C@H](CC[C@@H]4[C@@]5(C)CC[C@@H](O)[C@](C)(CO)[C@@H]5CC[C@]43C)[C@@H]12 | 182 | 92.2 | > 500 | 106 | 52.6 | > 500 | > 500 | > 500 | > 500 | 106 | 127 | > 500 | 123 | 89.7 | > 500 | > 500 | > 500 | > 500 | – | – | –
2 | C=C(C)[C@@H]1CC[C@]2(C(=O)O)CC[C@]3(C)[C@H](CC[C@@H]4[C@@]5(C)CC[C@@H](O)[C@](C)(CO)[C@@H]5CC[C@]43C)[C@@H]12 | 120 to 153 | 20.3 to 110 | 31.7 to 98.5 | 71.2 to 91.1 | 53.1 to 97.2 | 24.1 to 500 | > 500 | > 500 | 95.8 to 500 | > 500 | 57.8 to 500 | 48.9 to 500 | 169 to 500 | > 500 | 12.5 to 500 | 75.2 to 500 | > 500 | 95.5 to 500 | 3 | 18.3 | selectivity ratio [17]: 4.7; selectivity ratio [19]: 1.3; selectivity ratio [20]: 1.8; selectivity ratio [22]: 1.6; selectivity ratio [23]: 1.9; selectivity ratio [24]: 18.3; selectivity ratio [25]: 1.3
3 | C=C(C)[C@@H]1CC[C@]2(C(=O)O)CC[C@]3(C)[C@H](CC[C@@H]4[C@@]5(C)CC[C@H]6OC(C)(C)OC[C@]6(C)[C@@H]5CC[C@]43C)[C@@H]12 | > 500 | > 500 | 84.6 | > 500 | > 500 | 10.2 | 32.4 | > 500 | 420 | > 500 | 58.2 | > 500 | > 500 | > 500 | 16.4 | > 500 | > 500 | 656 | 5 | 41 | selectivity ratio [26]: 13; selectivity ratio [22]: 11.3; selectivity ratio [24]: 39.9
4 | C=C(C)[C@@H]1CC[C@]2(CO)CC[C@]3(C)[C@H](CC[C@@H]4[C@@]5(C)CC[C@H](O)C(C)(C)[C@@H]5CC[C@]43C)[C@@H]12 [BETULIN] | > 500 | > 500 | > 500 | > 500 | 162 | > 500 | > 500 | > 500 | > 500 | > 500 | > 500 | > 500 | > 500 | 137 | > 500 | > 500 | > 500 | > 500 | – | – | –
